The list is not random: actives were taken first. Their share in the collection is about 1.7%.
Myeloid diff 2 – myeloid differentiation induction. ER-HoxA9 myeloid progenitors, lysozyme-GFP differentiation, flow cytometry. calls only at 10 µM. actives 1% (n = 360,000). AID 624256;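 active = normalized GFP-positive differentiation at or above the plate's own cutoff, the solvent-only control mean plus 3 SD; inconclusive = no clear call, values can overlap the other calls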;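 also: cells exposed to compound for four days before flow analysis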
DSG3 Ab inh – human desmoglein-3 autoantibody binding inhibition; actives 0.48% (n = 310,000); DSG3-coupled beads, scFv-anti-DSG3-GFP binding, flow cytometry; hits give low values; P32926; binding (percent of control), % at 10 µM;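 active = binding more than 3 SD below its plate's average and above zero; inconclusive = below that plate limit but binding exactly zero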;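 also: hits lower antibody fragment binding to DSG3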
Target sequence (P32926 whole entry, looked up, the tested form may be a part): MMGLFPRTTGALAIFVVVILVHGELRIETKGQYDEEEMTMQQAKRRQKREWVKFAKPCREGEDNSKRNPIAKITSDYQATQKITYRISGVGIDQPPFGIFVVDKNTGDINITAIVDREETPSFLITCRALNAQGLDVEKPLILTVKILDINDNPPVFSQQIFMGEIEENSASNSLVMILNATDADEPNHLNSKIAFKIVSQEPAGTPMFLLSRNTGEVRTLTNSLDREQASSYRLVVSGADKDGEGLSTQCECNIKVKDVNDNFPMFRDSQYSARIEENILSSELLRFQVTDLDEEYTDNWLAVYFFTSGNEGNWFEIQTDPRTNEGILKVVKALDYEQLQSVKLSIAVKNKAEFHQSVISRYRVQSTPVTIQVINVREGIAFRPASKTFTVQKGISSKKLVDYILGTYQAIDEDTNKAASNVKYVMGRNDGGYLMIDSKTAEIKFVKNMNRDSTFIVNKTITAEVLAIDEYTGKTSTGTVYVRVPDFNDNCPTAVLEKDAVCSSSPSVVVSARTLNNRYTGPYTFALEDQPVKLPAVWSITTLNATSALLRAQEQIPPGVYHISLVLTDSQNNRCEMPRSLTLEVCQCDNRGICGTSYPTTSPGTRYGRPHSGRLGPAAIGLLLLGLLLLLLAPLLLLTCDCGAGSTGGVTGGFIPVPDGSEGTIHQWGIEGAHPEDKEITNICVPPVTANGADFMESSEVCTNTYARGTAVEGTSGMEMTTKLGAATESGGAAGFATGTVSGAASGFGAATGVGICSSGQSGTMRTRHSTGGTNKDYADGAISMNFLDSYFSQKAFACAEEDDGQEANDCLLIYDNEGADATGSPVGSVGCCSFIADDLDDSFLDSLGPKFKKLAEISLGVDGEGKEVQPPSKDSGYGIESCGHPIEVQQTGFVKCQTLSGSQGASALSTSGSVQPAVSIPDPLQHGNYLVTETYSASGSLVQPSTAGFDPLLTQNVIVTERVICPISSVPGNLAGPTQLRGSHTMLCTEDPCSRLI
Vif imaging – inhibitors of HIV Vif | HEK293T cells, Vif self-association by quenched fluorescence, imaging, 24 h | inhibition, % at 7.49 µM | actives 0.35% (n = 340,000) | AID 602346; in the data active = inhibition above about 50%, passing the limit was not always enough; inconclusive = no clear call, values can overlap the other calls; inactive = below about 31%
T cell HTS – modulates CD8 T cell binding to vesicles; response (vesicle binding), % at 7 µM; AID 2052; 2C CD8+ T cell-vesicle binding, flow cytometry; hits give low values; actives 0.068% (n = 330,000);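 active = response, share of CD8 T cells binding vesicles, and their 90th percentile fluorescence all below set limits, cut at about 80% in these data, passing the limit was not always enough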;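 also: values below 100% mean blocked vesicle binding to the CD8+ T cells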
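Assay system – 2C mouse CD8+ T cells · Also added – QL9-loaded Drosophila micro-vesicles · Timing – Cell–vesicle co-incubation 1.5 h at 37 °C, staining 20 min on ice · Signal – flow cytometry of vesicle-bound cells · Measure – percent CD8+ FL2 mean versus row control · Controls – Peptide-free naked vesicles (low) and QL9 vesicles with 0.7% DMSO vehicle (high)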
Active calls of the source: *; i = inactive; u = inconclusive; x = no result shown; + = active, no number.

SMILES	Myeloid diff 2	DSG3 Ab inh	Vif imaging	T cell HTS
COc1cccc(C(=O)Nc2ccccc2C(=O)N2CCCC2)c1	i	89	5	226
CCCN1CCN(c2ncnc3c2nnn3Cc2ccccc2)CC1	+	101	x	215
Cc1cc(C)cc(C(O)c2ncc(-c3cccc(F)c3)[nH]2)c1 (stereo unspecified)	i	x	x	x
Cc1cc(C(=O)Cn2nnc3ccccc3c2=O)c(C)n1-c1ccccc1F	+	101	9	382
CSc1nc2nccc(-c3ccc4c(c3)OCO4)n2n1	i	104*	1	137
O=C(COC(=O)c1ccc(S(=O)(=O)N2CCc3ccccc3C2)cc1)NC1CCS(=O)(=O)C1 (stereo unspecified)	i	67*	-3	265
COc1ccc(N2CC(C(=O)Nc3c(C(N)=O)oc4ccccc34)CC2=O)cc1 (stereo unspecified)	i	103	-3	560
N#C/C(=C\c1ccccn1)c1ccccn1	+	88	-11	245
O=c1sc(N2CCN(c3ccccc3F)CC2)nc2ccsc12	i	95	1	382
Oc1ccc2ccccc2c1/C=N/Nc1nnc(-c2ncc[nH]2)c2ccccc12	x	97	87*	484
COc1ccc(C(=O)NCC(=O)OCc2c(Cl)cccc2Cl)cc1OC	i	101	-2	x
NS(=O)(=O)c1ccc(NC(=O)CCCCC(=O)Nc2ccc(S(N)(=O)=O)cc2)cc1	i	100	8	188
C[C@H](CO)N1C[C@H](C)[C@@H](CN(C)S(=O)(=O)c2ccc(-c3ccccc3)cc2)OCc2cn(nn2)CCCC1=O	i	x	8	x
Cc1cc(C)n(CC(C)NCc2cn[nH]c2-c2ccc(C)c(C)c2)n1 (stereo unspecified)	+	93	-2	210
COC(=O)CC/C(O)=C1\C(=O)CC(C)(C)CC1=NCc1nc2ccccc2[nH]1	i	95	77*	258
COc1ccc(NC(=O)CSc2nnc(C3CCCCC3)o2)c(OC)c1	+	x	x	265
COc1ccc(-c2cc3c(c4c2ccn4C)C2CCC3C2)cc1OC (stereo unspecified)	i	x	x	x
Cc1cnc(CNC(=O)c2csc([C@@H]3C[C@H](O)[C@@H](CO)O3)n2)cn1	i	x	7	x
CCCCN1C=C(C(=O)OC)C(c2ccccc2C(F)(F)F)C(C(=O)OC)=C1	i	-28*	-4	480
CCN1CCSc2ccc(C(=O)NCc3cccc(Br)c3)cc21	i	98	-1	462
O=C(COC(=O)COc1ccc(Cl)cc1)Nc1cccnc1Cl	i	95	-16	x
Cc1cccc(NC(=O)C2CC(=O)OC23CCCCC3)c1 (stereo unspecified)	i	90	6	166
Cc1oc(-c2ccc(Cl)cc2)nc1CN1CCCC(C(=O)N2CCN(C(=O)c3ccco3)CC2)C1 (stereo unspecified)	+	104	-8	134
O=C1CN(C(=O)c2ccc(F)cc2)c2ccccc2N1	i	96	-3	26*
Cc1cccc(OCCNC(=O)CCc2ccccc2)c1	i	101	10	35
SMILES	Myeloid diff 2	DSG3 Ab inh	Vif imaging	T cell HTS
C=CCn1c(C)cc(C(=O)COC(=O)CNC(=O)c2ccccc2)c1C	i	72*	-2	286
C[C@H](CO)N1C[C@H](C)[C@@H](CN(C)Cc2ccccc2)Oc2c(NC(=O)Cc3ccccc3)cccc2C1=O	i	103	1	171
Cc1ccc(C(=O)N/C(=C/c2ccc(N(C)C)cc2)C(=O)NCC2CCCO2)cc1 (stereo unspecified)	i	35*	2	384
O=[N+]([O-])c1ccc(Cl)c(/C=N/NC(=S)Nc2ccccc2)c1	i	84*	11	243
COc1cccc(NC(=O)N(C)C[C@H]2OCc3cnnn3CCCC(=O)N([C@H](C)CO)C[C@@H]2C)c1	i	100	-5	x
CCSc1nnc(NC(=O)CSc2nncc(=O)n2N)s1	i	101	0	339
O=C(O)c1cc(O)c2c(c1)[C@H]([C@H]1c3cc(C(=O)O)cc(O)c3C(=O)c3c(O[C@@H]4O[C@H](CO)[C@@H](O)[C@H](O)[C@H]4O)cccc31)c1cccc(OC3O[C@H](CO)[C@@H](O)[C@H](O)[C@H]3O)c1C2=O (stereo partly specified)	i	-9.0*	-1	849
O=C1Nc2ccccc2-n2nnnc2C1N1CCN(c2ccc(C(F)(F)F)cc2[N+](=O)[O-])CC1 (stereo unspecified)	i	x	x	x
CC[n+]1c(/C=C/Nc2ccccc2)oc2ccccc21	+	137	2	312
O=C(NC1CCCC1)C1CC(c2ccc(F)cc2)=NO1 (stereo unspecified)	i	111	-7	0.0*
S=C(Nc1ccccc1)N1CCN(C2CCCCC2)CC1	+	107	0	216
COC(=O)c1ccccc1NS(C)(=O)=O	i	102	7	i
O=C(c1ccncc1)N(Cc1ccccc1)Cc1nc2ccccc2c(=O)[nH]1	+	112	x	263
COc1cc(C(=O)Nc2ccc3c(c2)ncn3C)cc(OC)c1OC	i	122	76*	294
CC(C)CNC(=O)NC1(C(F)(F)F)Oc2ccccc2O1	i	x	-5	276
CC(C)NC(=O)C1C(c2ccccc2)=Nc2ccccc2N1C(=O)c1cc(Cl)cc(Cl)c1 (stereo unspecified)	i	x	x	x
O=C(Nc1ccc2c(c1)OCCO2)C(c1cc2ccccc2o1)N1CCN(C/C=C/c2ccccc2)CC1 (stereo unspecified)	i	x	-8	x
CCOc1ccc(S(=O)(=O)N2CCOCC2)cc1NC(=O)CSCC(=O)Nc1cccc(C)c1	i	x	-5	0.0*
COc1ccc2c(c1OC)C(=O)N(c1ccc(C)c(C)c1)C2=O	i	82	2	309
COc1ccc(-n2nnnc2C(c2ccccc2OC(F)(F)F)N2CCN(C/C=C/c3ccccc3)CC2)cc1 (stereo unspecified)	+	x	x	x
NC(c1csc(NC(=O)c2cccc(OC(F)(F)F)c2)n1)c1ccccc1Cl (stereo unspecified)	+	x	-3	x
CC1(C(=O)Nc2ccc3c(c2)OCCO3)CN(S(C)(=O)=O)CC(=O)N1Cc1cccs1 (stereo unspecified)	i	x	x	x
N#Cc1nc(-c2ccc(OCc3ccccc3)cc2)oc1N1CCC(C(N)=O)CC1	i	66*	3	398
NC(CSC(c1ccccc1)(c1ccccc1)c1ccc2c(c1)OCO2)C(=O)O (stereo unspecified)	i	93*	x	x
COc1ccc(OC)c(C(C)NC(C)=O)c1 (stereo unspecified)	+	89	0	275
SMILES	Myeloid diff 2	DSG3 Ab inh	Vif imaging	T cell HTS
CCCc1cc(C(=O)Nc2cnn(Cc3ccc(F)cc3)c2)no1	i	90	-3	159
CCCCc1ccc(NC(=S)N2CCC(O)CC2)cc1	+	102	-4	183
CC(C)N1CCOC1c1ccccc1 (stereo unspecified)	i	89	14	x
CCC(=O)[C@@H](C)[C@@H](OC(C)=O)[C@H](C)C[C@@H](C)[C@H]1OC(=O)C[C@@]2(O)CC=C(C)C(O2)C(C)=CCCC[C@H](O[C@H]2C[C@@H](OC(N)=O)[C@H](OC(C)=O)[C@@H](C)O2)C=C[C@H](C)C[C@H]1C	i	x	x	x
CCOc1ccc(S(=O)(=O)n2cc(F)c(=O)[nH]c2=O)cc1[N+](=O)[O-]	u	x	4	895
OC[C@H]1O[C@@H](n2cnc3c(NC4CCCC4)ncnc32)[C@H](O)[C@@H]1O	i	100	67*	427
